GASC1 inh = inhibitors of GASC-1 (KDM4C) histone demethylase, primary screen, biochemical, single concentration HTS. Lysine-specific demethylase 4C (Homo sapiens), Q9H3R0. GST-KDM4C 2-372, H3K9me3 peptide, LANCE TR-FRET. inhibition, % at 12.5 µM. 96,000 compounds, 0.15% hits. AID 720574, 2013;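 active means mean replicate inhibition above about 25%, with at least 55% of replicates also reaching it, limit read from the data, passing the limit was not always enough; inconclusive means only one of those two conditions met; inactive means neither condition met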
Target sequence (Q9H3R0 2-372 limits assumed): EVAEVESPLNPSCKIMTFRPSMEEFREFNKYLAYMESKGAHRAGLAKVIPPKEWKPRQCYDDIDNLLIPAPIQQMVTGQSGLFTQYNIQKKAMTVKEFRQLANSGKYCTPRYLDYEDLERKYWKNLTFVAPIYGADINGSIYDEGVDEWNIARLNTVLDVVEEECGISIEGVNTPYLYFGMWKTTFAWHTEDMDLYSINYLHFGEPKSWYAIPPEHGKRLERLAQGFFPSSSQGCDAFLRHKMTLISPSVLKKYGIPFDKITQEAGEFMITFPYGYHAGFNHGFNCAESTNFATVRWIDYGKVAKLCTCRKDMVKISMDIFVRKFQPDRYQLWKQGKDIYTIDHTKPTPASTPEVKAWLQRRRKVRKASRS
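Material: N-terminal GST-fused human GASC-1 (KDM4C) fragment, residues 2-372. Input: 10 nM enzyme. Incubation: enzyme reaction 30 min, then detection 60 min, both room temperature. Doses: one test concentration per compound. Read-out basis: inhibition from TR-FRET ratio decrease. Detection: LANCE TR-FRET, excitation 340 nm, emissions 618 and 671 nm.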
T cruzi growth-1 = T. cruzi intracellular proliferation inhibitors, primary screen, cell-based, beta-gal Tulahuen parasites, NIH3T3 host, luminescence; T. cruzi beta-gal in NIH3T3, GalScreen luminescence, 90 h; inhibition, % at 8.34 µM; 77,000 compounds, 5.9% hits; AID 624255, 2012;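 active means mean inhibition above about 93%, with at least 55% of replicates each passing it, limit read from the data, passing the limit was not always enough; inconclusive means only one of those two conditions holds; inactive means neither condition holds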
IDH1 mut inh = inhibitors of IDH1 R132H reductase, primary screen, biochemical, plate reader, single point. Isocitrate dehydrogenase [NADP] cytoplasmic (Homo sapiens), O75874. diaphorase/resazurin fluorescence, 60 min. inhibition, % at 10 µM. 70,000 compounds, 0.18% hits. AID 624101, 2012; in the data active means inhibition above about 34%; inconclusive means no clear call, values can overlap the other calls; inactive means below about 11%;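 further: 0% = DMSO and 100% = no enzyme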
Target sequence (O75874 whole entry R132H): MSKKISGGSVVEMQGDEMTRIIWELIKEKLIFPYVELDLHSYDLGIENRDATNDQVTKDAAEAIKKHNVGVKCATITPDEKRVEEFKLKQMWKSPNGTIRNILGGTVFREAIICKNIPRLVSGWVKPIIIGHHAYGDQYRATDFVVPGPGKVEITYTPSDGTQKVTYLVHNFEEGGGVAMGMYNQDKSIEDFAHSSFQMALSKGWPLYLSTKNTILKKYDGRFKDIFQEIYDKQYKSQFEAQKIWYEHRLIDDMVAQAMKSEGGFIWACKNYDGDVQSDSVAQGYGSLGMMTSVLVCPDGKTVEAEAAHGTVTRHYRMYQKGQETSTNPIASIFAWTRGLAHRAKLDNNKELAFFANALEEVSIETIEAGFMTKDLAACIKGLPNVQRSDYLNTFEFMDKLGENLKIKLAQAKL
T cruzi growth-2 = T. cruzi intracellular proliferation inhibitors, confirmation, cell-based, NIH3T3 host, beta-gal parasite, luminescence, cherry-pick; shares compounds with T cruzi growth-1; T. cruzi beta-gal in NIH3T3, GalScreen luminescence, 90 h; inhibition, % at 8.35 µM; 5,600 compounds, 72% hits; AID 651739, 2012;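 active means mean replicate inhibition above about 95% and at least 55% of replicates individually reaching it, limit read from the data; inconclusive means only one of the two criteria is met; inactive means neither criterion is met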
T cruzi growth-3 = inhibitors of intracellular T. cruzi replication, confirmation, NIH3T3 host cells, beta-gal parasites, cherry-pick, set 2; shares compounds with T cruzi growth-1; T. cruzi beta-gal in NIH3T3, GalScreen luminescence, 90 h; inhibition, % at 2.09 µM; 5,600 compounds, 21% hits; AID 651740, 2012;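 active means mean inhibition above about 95%, with at least 55% of replicates also reaching it, limit read from the data; inconclusive means meets just one of the two conditions; inactive means meets neither condition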;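 further: plate controls were neutral control median for no effect and positive control median for full effect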
3T3 cytotox = cytotoxicity in mouse NIH/3T3 fibroblasts, confirmation, cytotoxicity control for T. cruzi proliferation inhibitor project, cell-based, cherry-pick, single point | cytotoxicity (signal decrease), % at 8.35 µM | NIH/3T3 viability, CellTiter-Glo ATP luminescence, 90 h | 5,600 compounds, 14% hits | shares compounds with T cruzi growth-1 | AID 651742, 2012;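 active means mean signal decrease across replicates above about 35% based on untreated-well scatter, with enough replicates individually passing, limit read from the data; inconclusive means no rule stated though some were filed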;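 further: 0% = median of neutral control wells and 100% = median of positive control wells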
NIH3T3 tox 2 = NIH/3T3 fibroblast cytotoxicity, confirmation, cytotoxicity control, cell-based, cherry-pick, single point, set 2 | inhibition, % at 24.9 µM | 5,600 compounds, 56% hits | AID 651744, 2012 | shares compounds with T cruzi growth-1 | NIH/3T3 viability, CellTiter-Glo ATP luminescence, 90 h;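 active means mean loss of cell viability signal at or above a set limit, and enough replicates individually reaching it; inconclusive means meets only the mean limit or only the replicate share; inactive means meets neither condition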;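 further: 0% = median of neutral control wells and 100% = median of positive control wells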
* = called active by the depositor; ? = inconclusive; nt = no result given; + = active, no number. Shown is part of a subset that was picked to be rich in hits.

SMILES | GASC1 inh | T cruzi growth-1 | IDH1 mut inh | T cruzi growth-2 | T cruzi growth-3 | 3T3 cytotox | NIH3T3 tox 2
C[C@@H]1CN([C@@H](C)CO)C(=O)c2cc(NC(=O)Nc3ccccc3)ccc2O[C@@H](C)CCCCO[C@@H]1CN(C)CC1CCCCC1 | -1 | ? | 0 | 101* | 39 | 3 | 104*
C[C@@H]1CN([C@H](C)CO)C(=O)c2cc(NC(=O)Nc3cccc4ccccc34)ccc2O[C@@H](C)CCCCO[C@H]1CN(C)C(=O)C1CCCCC1 | -2 | ? | nt | 104* | 106* | 15 | 24
O=C(Nc1ccc(Cl)c(Cl)c1)N[C@@H]1CC[C@@H](CCNC(=O)c2ccc(F)cc2)O[C@@H]1CO | 0 | -21 | 0 | nt | nt | nt | nt
O=C([C@@H]1[C@@H](CO)[C@@H]2Cn3c(ccc(C4=CCCC4)c3=O)[C@@H]2N1Cc1nccs1)N1CCOCC1 | 5 | -6 | nt | nt | nt | nt | nt
N#Cc1cccc(-c2ccc3c(c2)[C@H]2[C@H](CCN2S(=O)(=O)c2ccccc2F)[C@H](CO)N3)c1 | 0 | 110* | nt | 94 | 82 | 47* | 74*
C[C@@H]1CN([C@@H](C)CO)C(=O)c2cc(NS(=O)(=O)c3cccs3)ccc2O[C@@H]1CN(C)CC1CC1 | -1 | 99* | 2 | 77 | 32 | 17 | 10
CCC(Sc1nc2ccccc2o1)C(=O)Nc1cccc2ccccc12 (stereo unspecified) | nt | nt | 3 | nt | nt | nt | nt
COc1ccc(NC(=O)N2CCCCN3[C@H](CO)[C@@H](c4ccc(C5=CCCCC5)cc4)[C@H]3C2)cc1 | 3 | 117* | nt | 105* | 90 | 29 | 105*
O=C(c1cccnc1)N1CCCCN2[C@H](C1)[C@@H](c1ccc(C#Cc3cccnc3)cc1)[C@@H]2CO | -1 | 83 | nt | nt | nt | nt | nt
CC(C)c1ccc(OCC(=O)Nc2cc(C(F)(F)F)ccc2N2CCOCC2)cc1 | nt | nt | 0 | nt | nt | nt | nt
C[C@@H](O)C#Cc1ccc2c(c1)O[C@@H](CN(C)C(=O)c1ccccc1)[C@@H](C)CN([C@@H](C)CO)S2(=O)=O | 0 | 12 | nt | nt | nt | nt | nt
CC(C)CC#Cc1ccc2c(c1)O[C@@H](CN(C)C(=O)C1CCC1)[C@@H](C)CN([C@H](C)CO)S2(=O)=O | -1 | 76 | 0 | nt | nt | nt | nt
C[C@@H]1CN([C@H](C)CO)S(=O)(=O)c2ccc(C#Cc3ccccn3)cc2O[C@@H]1CN(C)Cc1ccccc1 | -3 | 101* | -2 | 73 | 53 | 4 | 99*
CN1CCN(C(=O)C[C@@H]2CC[C@H](NC(=O)c3ccc4c(c3)OCO4)[C@H](CO)O2)CC1 | 1 | -39 | -1 | nt | nt | nt | nt
C[C@H](CO)N1C[C@H](C)[C@H](CN(C)S(=O)(=O)c2ccccc2)OCCCC[C@H](C)Oc2ccc(N(C)C)cc2C1=O | 1 | 34 | 0 | nt | nt | nt | nt
Cc1ccc(-c2nnc3c4ccccc4c(C)nn23)cc1S(=O)(=O)NCc1cccnc1 | nt | nt | 0 | nt | nt | nt | nt
C[C@H](CO)N1C[C@H](C)[C@@H](CN(C)Cc2ccc(Cl)c(Cl)c2)Oc2ccc(NC(=O)Cc3cn(C)c4ccccc34)cc2CC1=O | -3 | 64 | 1 | nt | nt | nt | nt
CS(=O)(=O)Nc1ccc2c(c1)[C@H]1C[C@H](CC(=O)NCc3cccnc3)O[C@H](CO)[C@H]1O2 | 2 | nt | 0 | nt | nt | nt | nt
Cc1c(NC(=O)c2ncn[nH]2)cccc1-c1nc2cc(Cl)ccc2o1 | nt | nt | 0 | nt | nt | nt | nt
COc1ccc(S(=O)(=O)N(C)C[C@@H]2OCCCC[C@H](C)Oc3ccc(NS(=O)(=O)c4ccc(F)cc4)cc3C(=O)N([C@H](C)CO)C[C@H]2C)cc1 | 0 | 81 | 1 | nt | nt | nt | nt
CO[C@H]1CN(C)C(=O)c2ccc(NS(=O)(=O)c3cccc(C)c3)cc2OC[C@H](C)NC[C@@H]1C | 0 | nt | nt | nt | nt | nt | nt
C/C=C/c1ccc2c(c1)O[C@@H](CN(C)C(=O)Nc1ccccc1)[C@H](C)CN([C@H](C)CO)S2(=O)=O | -1 | 9 | 0 | nt | nt | nt | nt
Cc1ccc(S(=O)(=O)N(C)C[C@H]2OCCCC[C@@H](C)Oc3ccc(NS(=O)(=O)c4cccs4)cc3C(=O)N([C@H](C)CO)C[C@H]2C)cc1 | 0 | ? | nt | 90 | 31 | -29 | -39
C[C@H]1CCCCO[C@H](CN(C)Cc2ccccc2)[C@@H](C)CN([C@@H](C)CO)C(=O)c2cc(NC(=O)Nc3cccc4ccccc34)ccc2O1 | 0 | nt | nt | nt | nt | nt | nt
CCCNC(=O)N1C[C@H](O)COC[C@H]2O[C@H](CC(=O)N[C@H]3CCN(Cc4ccccc4)C3)CC[C@@H]21 | 0 | -67 | nt | nt | nt | nt | nt
SMILES | GASC1 inh | T cruzi growth-1 | IDH1 mut inh | T cruzi growth-2 | T cruzi growth-3 | 3T3 cytotox | NIH3T3 tox 2
CCS(=O)(=O)N1CCC2(CC1)CN(C(=O)CN1CCOCC1)[C@@H](CO)c1c2c2ccc(OC)cc2n1C | 0 | nt | nt | nt | nt | nt | nt
COC(=O)C[C@H]1CC[C@H]2[C@H](COc3ccc(NC(=O)Nc4ccc(Cl)cc4)cc3C(=O)N2C)O1 | -2 | 110* | nt | 103* | 114* | 34 | 33*
O=C(Cn1nc(C(F)(F)F)c2c1CCCCC2)Nc1ccc(S(=O)(=O)N2CCCC2)cc1 | nt | nt | 0 | nt | nt | nt | nt
O=C(NO)c1cccc(C(=O)N/N=C/c2ccc(O)c(O)c2O)c1 | nt | nt | -1 | nt | nt | nt | nt
CC=Cc1ccc2n(c1=O)C[C@@H]1[C@@H](CO)[C@H](C(=O)NCCC)[C@H]2N1C(=O)Nc1cc(F)ccc1F (mixture of isomers) | -1 | 12 | nt | nt | nt | nt | nt
C[C@@H]1CN([C@H](C)CO)S(=O)(=O)c2ccc(C#Cc3ccc(F)cc3)cc2O[C@@H]1CN(C)C(=O)NC1CCCC1 | -2 | 114* | -1 | ? | 85 | 14 | 104*
O=C(c1ccc(F)cc1)N1CCCCN2[C@H](C1)[C@H](c1ccc(/C=C/c3ccccc3)cc1)[C@@H]2CO | -1 | ? | nt | ? | 35 | 22 | 103*
CC(C)C#Cc1cnc2c(c1)C(=O)N([C@H](C)CO)C[C@H](C)[C@H](CN(C)C(=O)Nc1ccc(F)cc1)O2 | -1 | 116* | 1 | -51 | 28 | 15 | 86*
O=C(Nc1ccc(F)cc1)N1CCCCN2[C@@H](CO)[C@@H](c3ccc(C#CC4CC4)cc3)[C@@H]2C1 | 1 | 97* | nt | 98* | 107* | 119* | 106*
CCCN1[C@@H]2c3ccc(-c4cccc(F)c4)c(=O)n3C[C@@H]2[C@@H](CO)[C@@H]1C(=O)N[C@@H](C)c1ccccc1 | 10 | 94 | nt | nt | nt | nt | nt
COc1cccc(CNC(=O)[C@@H]2[C@@H](CO)[C@@H]3Cn4c(ccc(C5=CCCC5)c4=O)[C@@H]3N2CC2CC2)c1 | 11 | 37 | nt | nt | nt | nt | nt

Assay outcomes deposited in PubChem BioAssay by Broad Institute.
